Source: ChEMBL document CHEMBL1128530, “Alpha- and beta-adrenoceptors: from the gene to the clinic. 1. Molecular biology and adrenoceptor subclassification” (J Med Chem, 1995)

Columns and labels:
[1] = target: T1, Alpha-2A adrenergic receptor (Homo sapiens, UniProt P08913); assay: Binding affinity against Alpha-2A adrenergic receptor, from human clones.
T1 sequence (P08913 whole entry): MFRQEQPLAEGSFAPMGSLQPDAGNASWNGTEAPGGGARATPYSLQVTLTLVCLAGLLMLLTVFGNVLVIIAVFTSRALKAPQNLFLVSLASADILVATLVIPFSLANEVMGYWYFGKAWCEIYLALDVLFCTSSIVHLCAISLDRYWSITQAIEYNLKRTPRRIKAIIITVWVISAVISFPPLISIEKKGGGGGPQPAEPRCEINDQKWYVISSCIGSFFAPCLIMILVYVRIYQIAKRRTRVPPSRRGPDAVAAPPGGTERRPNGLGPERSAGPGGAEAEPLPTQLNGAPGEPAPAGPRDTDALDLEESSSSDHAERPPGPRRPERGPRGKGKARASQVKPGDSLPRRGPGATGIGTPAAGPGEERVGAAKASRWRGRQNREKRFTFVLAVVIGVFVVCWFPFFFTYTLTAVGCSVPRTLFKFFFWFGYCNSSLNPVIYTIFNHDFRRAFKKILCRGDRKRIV

[2] = target: T2, Alpha-1A adrenergic receptor (Bos taurus, UniProt P18130); assay: Binding affinity against Alpha-1A adrenergic receptor from bovine clone
T2 sequence (P18130 whole entry): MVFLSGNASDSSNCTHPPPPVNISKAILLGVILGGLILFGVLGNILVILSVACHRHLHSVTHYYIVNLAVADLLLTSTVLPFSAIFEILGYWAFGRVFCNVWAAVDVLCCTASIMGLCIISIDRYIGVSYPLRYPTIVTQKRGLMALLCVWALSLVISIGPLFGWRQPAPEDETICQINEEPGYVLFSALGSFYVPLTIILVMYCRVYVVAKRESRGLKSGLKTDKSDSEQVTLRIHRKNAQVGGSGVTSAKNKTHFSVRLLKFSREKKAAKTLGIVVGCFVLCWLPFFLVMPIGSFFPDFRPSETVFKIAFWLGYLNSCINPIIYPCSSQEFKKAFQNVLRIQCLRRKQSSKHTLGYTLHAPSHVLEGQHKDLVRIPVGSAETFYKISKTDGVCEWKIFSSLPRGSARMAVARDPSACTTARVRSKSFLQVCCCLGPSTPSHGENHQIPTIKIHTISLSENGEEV

[3] = target: T3, Alpha-1A adrenergic receptor (Homo sapiens, UniProt P35348); assay: Binding affinity against Alpha-1A adrenergic receptor from human clone
T3 sequence (P35348 whole entry): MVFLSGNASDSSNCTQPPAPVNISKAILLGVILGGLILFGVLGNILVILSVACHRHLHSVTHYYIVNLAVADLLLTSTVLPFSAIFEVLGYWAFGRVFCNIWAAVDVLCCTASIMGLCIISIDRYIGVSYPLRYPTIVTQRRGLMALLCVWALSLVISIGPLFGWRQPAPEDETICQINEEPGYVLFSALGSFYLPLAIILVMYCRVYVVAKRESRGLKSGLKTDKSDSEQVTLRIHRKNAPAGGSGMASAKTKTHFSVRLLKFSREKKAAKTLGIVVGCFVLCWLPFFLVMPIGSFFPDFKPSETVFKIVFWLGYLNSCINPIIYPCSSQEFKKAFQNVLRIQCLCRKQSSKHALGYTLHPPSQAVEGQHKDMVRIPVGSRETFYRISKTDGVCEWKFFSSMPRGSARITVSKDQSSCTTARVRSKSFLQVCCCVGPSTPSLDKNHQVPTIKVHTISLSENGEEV

[4] = target: T4, Alpha-1B adrenergic receptor (Homo sapiens, UniProt P35368); assay: The compound was tested for binding affinity against Alpha-1B adrenergic receptor, from human clones.
T4 sequence (P35368 whole entry): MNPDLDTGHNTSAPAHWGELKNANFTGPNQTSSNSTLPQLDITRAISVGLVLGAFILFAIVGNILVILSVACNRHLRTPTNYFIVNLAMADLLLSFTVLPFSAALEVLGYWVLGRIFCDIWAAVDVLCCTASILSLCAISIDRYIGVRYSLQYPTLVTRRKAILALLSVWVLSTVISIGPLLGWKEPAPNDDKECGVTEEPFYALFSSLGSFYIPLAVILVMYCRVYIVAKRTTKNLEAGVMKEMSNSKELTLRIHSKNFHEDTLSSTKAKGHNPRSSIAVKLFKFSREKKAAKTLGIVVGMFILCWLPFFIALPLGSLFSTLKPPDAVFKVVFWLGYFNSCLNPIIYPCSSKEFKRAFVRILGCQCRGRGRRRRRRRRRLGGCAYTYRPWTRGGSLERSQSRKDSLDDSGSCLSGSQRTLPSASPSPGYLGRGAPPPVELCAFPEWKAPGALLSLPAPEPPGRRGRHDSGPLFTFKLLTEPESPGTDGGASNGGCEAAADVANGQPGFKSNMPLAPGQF

[5] = target: T5, Alpha-1D adrenergic receptor (Homo sapiens, UniProt P25100); assay: Binding affinity against Alpha-1D adrenergic receptor, from human clones.
T5 sequence (P25100 whole entry): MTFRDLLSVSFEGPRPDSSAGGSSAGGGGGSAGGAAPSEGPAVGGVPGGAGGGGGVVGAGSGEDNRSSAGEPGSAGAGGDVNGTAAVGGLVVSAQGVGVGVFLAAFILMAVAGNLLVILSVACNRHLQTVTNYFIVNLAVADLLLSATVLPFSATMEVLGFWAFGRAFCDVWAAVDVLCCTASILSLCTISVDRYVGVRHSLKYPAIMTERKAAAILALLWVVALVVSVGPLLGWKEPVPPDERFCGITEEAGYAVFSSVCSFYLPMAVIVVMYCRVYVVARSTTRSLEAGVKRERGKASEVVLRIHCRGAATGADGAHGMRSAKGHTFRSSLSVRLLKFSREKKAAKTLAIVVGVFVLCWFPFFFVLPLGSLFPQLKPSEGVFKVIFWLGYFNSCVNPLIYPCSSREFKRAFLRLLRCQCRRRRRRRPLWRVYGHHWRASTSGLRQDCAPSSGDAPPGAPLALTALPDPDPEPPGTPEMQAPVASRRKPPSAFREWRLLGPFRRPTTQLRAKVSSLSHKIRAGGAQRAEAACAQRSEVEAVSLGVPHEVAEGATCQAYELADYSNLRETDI

[6] = target: T1, Alpha-2A adrenergic receptor; assay: The compound was tested for binding affinity against Alpha-2A adrenergic receptor from human clones.
In short: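 Human α2A-adrenoceptor clone expressed in CHO cells; radioligand binding read out as Ki (nM).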

[7] = target: Alpha-1B adrenergic receptor (Rattus norvegicus, UniProt P15823); assay: Overall binding displacement in tissues containing only the Alpha-1B adrenergic receptor (rat spleen, rat liver); assay type: tissue-based
Sequence of Alpha-1B adrenergic receptor (Rattus norvegicus, UniProt P15823) (P15823 whole entry, looked up): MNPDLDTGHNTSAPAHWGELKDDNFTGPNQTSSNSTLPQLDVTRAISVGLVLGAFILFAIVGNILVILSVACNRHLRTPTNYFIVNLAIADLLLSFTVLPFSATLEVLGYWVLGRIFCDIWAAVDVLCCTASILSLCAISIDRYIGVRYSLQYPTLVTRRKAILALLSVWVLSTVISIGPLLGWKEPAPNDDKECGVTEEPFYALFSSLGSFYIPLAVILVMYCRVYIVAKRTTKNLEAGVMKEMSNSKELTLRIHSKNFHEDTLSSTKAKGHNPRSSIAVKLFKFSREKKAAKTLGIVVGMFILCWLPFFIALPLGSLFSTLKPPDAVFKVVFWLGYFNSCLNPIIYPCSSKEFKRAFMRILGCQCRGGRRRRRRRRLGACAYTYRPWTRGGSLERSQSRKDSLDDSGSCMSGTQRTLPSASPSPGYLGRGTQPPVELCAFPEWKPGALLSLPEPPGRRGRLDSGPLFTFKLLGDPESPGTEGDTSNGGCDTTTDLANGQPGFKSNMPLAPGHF

[8] = target: T2, Alpha-1A adrenergic receptor; assay: The compound was tested for binding affinity against Alpha-1A adrenergic receptor from bovine clones.

Q: What does the source list for `COc1cccc(OC)c1OCCNCC1COc2ccccc2O1` (configuration not stated)?
A: Ki [1]: 0.0035 µM; Ki [2]: 0.00035 µM; Ki [3]: 0.00037 µM

Q: What does the source list for `COc1ccccc1N1CCN(CCCNc2c(C)c(=O)n(C)c(=O)n2C)CC1`?
A: Ki [4]: 0.092 µM; Ki [5]: 0.021 µM; Ki [6]: 0.612 µM; Ki [7]: 0.096 µM; Ki [8]: 0.0044 µM

Q: With `O=C(NC1CCN(CCc2c[nH]c3ccccc23)CC1)c1ccccc1` [INDORAMIN] as the compound, how does the Ki [4] read?
A: 0.029 µM

Q: And the Ki [5]?
A: 0.11 µM

Q: What about the Ki [6] of the same compound?
A: 2.24 µM

Q: And the Ki [8]?
A: 0.012 µM
